Screens: PubChem, The Scripps Research Institute Molecular Screening Center
Shown are actives, neighbours in structure and some others; about 1.8% of the full set was active somewhere.
mABHD4 FP – ABHD4 (mouse) inhibition, primary FP screen. Q8VD66. purified mABHD4, FP-Rh probe fluorescence polarization. inhibition, % at 8.92 µM. 370,000 compounds, 0.54% hits. AID 720543;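 active means inhibition exceeding the mean over every tested compound plus 3 SD, cut at about 30% in these data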;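 further: 0% = plate median of compound wells and 100% = S159A mutant with DMSO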
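Test system: mABHD4 protein | Buffer or medium: HEPES pH 7.0 buffer, 150 mM NaCl, 0.01% Pluronic F-127 | Probe or stimulus: FP-Rh fluorescent activity-based probe, added after compound pre-incubation | Timing: Pre-incubation 45 min, probe exposure 60 min, at 25 °C | Technique: Fluorescence polarization, excitation 525 nm, emission 598 nm, BODIPY TMR filters | Repeats: Single well per compound (singlicate)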
Tn6 DDE FP – DD(E)-Tn6 binding inhibition, primary FP screen. P02675. Fibrin DD(E) TRITC-Tn6 fluorescence polarization displacement. inhibition, % at 8.3 µM. 370,000 compounds, 0.21% hits. AID 720509;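 active means inhibition above a per-campaign cutoff: mean of compounds within control limits plus 3 SD, cut at about 15% in these data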;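 further: 0% = median of all compound wells on the plate and 100% = blocking peptide control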
TCR CD3 inh – inhibitors of human TCR-CD3 interaction; TAMRA-labeled TCR probe fluorescence, biochemical; inhibition, % at 9.4 µM; 360,000 compounds, 0.37% hits; AID 651800; in the data active means inhibition above about 19%;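 further: recombinant mutant TCR 2C K166C tagged with TAMRA read by polarization; 0% = receptor in buffer alone and 100% = receptor with positive control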
DDE Tn7 FP inh – inhibitors of Tn7 peptide binding to human fibrin DD(E); P02675; FP displacement of FITC-Tn7 peptide from fibrin DD(E); 0% = median of compound wells per plate; inhibition, % at 8.3 µM; 370,000 compounds, 0.13% hits; AID 720508;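 active means inhibition above the mean of compounds falling within the control limits plus 3 SD of them, cut at about 14% in these data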;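 further: 0% = plate median of compound wells and 100% = 10 µM Aha-Tn7 peptide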
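system = human fibrin DD(E) protein | quantity = DD(E) 2 µM final | medium = Tris/NaCl/CaCl2 buffer, pH 7.8 | also added = labelled Tn7 tracer, 0.1 µM | compound dosing = single point at 8.3 µM | timing = compound with protein 10 min, then 3 h after probe, room temperature | signal = FP measurement | benchmarks = Aha-Tn7 high control | repeats = one replicate per compound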
HTRA1 inh – inhibitors of human serine peptidase HTRA1; recombinant HTRA1, FP-rhodamine activity-based probe, fluorescence polarization; Q92743; inhibition, % at 5.96 µM; AID 504803; 340,000 compounds, 0.5% hits; in the data active means inhibition above about 36%;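 further: 0% = enzyme with DMSO and 100% = wells lacking enzyme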
SIAE primary – human SIAE inhibition, primary screen; Q9HAT2; SIAE FP-Rh probe binding, fluorescence polarization; inhibition, % at 9.66 µM; 370,000 compounds, 0.69% hits; AID 1053197;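 active means inhibition above a cutoff: mean of compounds within the control limits plus 3 SD of those, cut at about 17% in these data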;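 further: 0% = plate median of compound wells and 100% = probe without SIAE protein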
Target sequence (Q9HAT2 whole entry, looked up): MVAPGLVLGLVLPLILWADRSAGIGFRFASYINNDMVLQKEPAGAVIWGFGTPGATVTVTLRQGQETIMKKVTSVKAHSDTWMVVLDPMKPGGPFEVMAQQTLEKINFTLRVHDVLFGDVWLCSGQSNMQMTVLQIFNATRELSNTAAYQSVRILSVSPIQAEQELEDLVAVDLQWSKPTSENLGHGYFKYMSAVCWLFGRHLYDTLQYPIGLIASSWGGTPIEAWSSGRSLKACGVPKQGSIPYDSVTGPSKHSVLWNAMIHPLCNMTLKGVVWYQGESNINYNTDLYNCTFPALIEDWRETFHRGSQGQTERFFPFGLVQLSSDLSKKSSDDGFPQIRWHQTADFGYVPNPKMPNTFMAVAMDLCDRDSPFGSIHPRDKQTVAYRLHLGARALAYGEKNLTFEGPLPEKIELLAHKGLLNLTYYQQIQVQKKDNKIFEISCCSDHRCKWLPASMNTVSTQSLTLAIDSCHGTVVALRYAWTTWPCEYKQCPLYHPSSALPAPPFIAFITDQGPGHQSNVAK
Numbers without * were called inactive.

For CN1CCN(c2ccc(-c3cc(NC=O)c4ncc(-c5ccc(F)c(Cl)c5)n4c3)cc2)CC1 the results were mABHD4 FP 7.9, Tn6 DDE FP -0.7, TCR CD3 inh -10.3, DDE Tn7 FP inh 2.7 and SIAE primary 18.2*.
For COc1ccc(OC)c(S(=O)(=O)N2CCCCC2C(=O)N2CCN(c3ccccc3F)CC2)c1 (configuration not stated) the results were mABHD4 FP 6.5, Tn6 DDE FP -5.7, DDE Tn7 FP inh 2.3 and SIAE primary 5.9.
For CC(C)[C@H]1COc2c3ccccc3nn21 the results were mABHD4 FP -4.1, Tn6 DDE FP -3.9, DDE Tn7 FP inh 2.9 and SIAE primary 4.8.
COc1ccc2c(c1)N[C@@](CCN1C(=O)c3ccccc3C1=O)(c1[nH]c3ccccc3c1CCN1C(=O)c3ccccc3C1=O)C2=O was read as mABHD4 FP -6.9, Tn6 DDE FP -3.0, DDE Tn7 FP inh 5.8 and SIAE primary -10.9.
For CC1=[N+](C)c2c(ccc3cccnc23)C1(C)C the results were mABHD4 FP -157.9, Tn6 DDE FP 153.5*, TCR CD3 inh -39.8, DDE Tn7 FP inh -9.4, HTRA1 inh -91.0 and SIAE primary -178.6.
For O=S(=O)(Nc1nc2ccccc2nc1NCc1ccco1)c1ccc(Cl)cc1 the results were mABHD4 FP -2.9, Tn6 DDE FP 0.9, TCR CD3 inh 1.2, DDE Tn7 FP inh 6.6, HTRA1 inh 7.6 and SIAE primary -6.5.
Screening CCN(CC)S(=O)(=O)c1cccc(C(=O)N/N=C2\CC(=O)CC(C)(C)C2)c1 returned mABHD4 FP 1.9, Tn6 DDE FP 0.3, TCR CD3 inh -2.5, DDE Tn7 FP inh 6.4, HTRA1 inh 8.3 and SIAE primary 1.6.
For O=C(NCCc1ccccc1)C1CCCN(S(=O)(=O)c2cccc3nonc23)C1 (configuration not stated) the results were mABHD4 FP 0.8, Tn6 DDE FP 5.7, TCR CD3 inh -1.3, DDE Tn7 FP inh 13.9*, HTRA1 inh 1.0 and SIAE primary 1.7.
COc1ccccc1NC(=O)CN(C)S(=O)(=O)c1ccc(F)cc1 was read as mABHD4 FP -3.7, Tn6 DDE FP 6.1, TCR CD3 inh 1.2, DDE Tn7 FP inh -2.2, HTRA1 inh 3.4 and SIAE primary -3.9.
`COc1cc(/C=C2\SC(=O)N(c3ccc(Cl)cc3)C2=O)cc([N+](=O)[O-])c1O` gave mABHD4 FP 37.4*, Tn6 DDE FP -1.6, TCR CD3 inh -4.2, DDE Tn7 FP inh -1.9, HTRA1 inh 10.3 and SIAE primary 7.5.
Screening O=C(Nc1ccc2c(c1)OCO2)c1cc2ncc(Br)cn2n1 returned mABHD4 FP -0.8, Tn6 DDE FP -6.4, TCR CD3 inh 7.9, DDE Tn7 FP inh 0.7, HTRA1 inh 14.3 and SIAE primary 68.4*.
Screening CCOC(=O)CC[C@@H]1CC[C@]2(CCCN(Cc3ccc(Cl)cc3)C2)O1 returned mABHD4 FP 2.9, Tn6 DDE FP 2.1, DDE Tn7 FP inh -4.0 and SIAE primary 0.3.
For S=C1Cc2ccccc2N1 the results were mABHD4 FP 34.1*, Tn6 DDE FP -15.8, TCR CD3 inh 6.6, DDE Tn7 FP inh -7.2, HTRA1 inh 23.7 and SIAE primary 5.7.
For CCOc1ccc(NC(=S)NS(=O)(=O)c2cc(Br)ccc2OCC)cc1 the results were mABHD4 FP 2.3, Tn6 DDE FP -2.6, TCR CD3 inh 1.7, DDE Tn7 FP inh 1.6 and SIAE primary 1.3.
For COc1ccc([C@H]2OC(=O)C[C@H]2C(=O)N2CCN(c3ccccc3Cl)CC2)cc1OC the results were mABHD4 FP -3.1, Tn6 DDE FP 1.2, DDE Tn7 FP inh 3.3 and SIAE primary -2.2.
Screening CCNC(=O)Nc1ccc2c(c1)C(=O)N(C)[C@H]1CC[C@H](CC(=O)N[C@H](C)c3ccccc3)O[C@@H]1CO2 returned mABHD4 FP 10.7, Tn6 DDE FP 2.1, DDE Tn7 FP inh -6.5 and SIAE primary 12.3.
`C=CCN(C)CC#Cc1ccccc1C` gave mABHD4 FP 0.4, Tn6 DDE FP 11.5, DDE Tn7 FP inh -5.7 and SIAE primary -0.1.
For CCCc1c(C)[nH]c2ccc(C(=O)O)cc2c1=S the results were mABHD4 FP -18.1, Tn6 DDE FP 5.4, TCR CD3 inh 26.8*, DDE Tn7 FP inh -3.5, HTRA1 inh -47.5 and SIAE primary -7.7.
